High-throughput results: PubChem, several laboratories
HSV replic up = HSV replication enhancement. 0.005% of 220,000 active. maximum fold increase. HSV replication augmentation in cells, fold increase. AID 1956; in the data active means maximum fold increase above about 1.5; inconclusive means no clear call, values can overlap the other calls; tested in PC3 cells
Rad51 HR inh = Rad51 (human) homologous recombination inhibition; hRad51 DNA strand exchange, fluorescence dequenching; inhibition, % at 10 µM; 0.085% of 200,000 active; AID 1385;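 active means inhibition above 40% at the single screening dose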;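 further: 0% = DMSO control wells and 100% = blanks with heterologous ssDNA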
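Material: Human Rad51 nucleoprotein filaments preassembled on unlabelled ssDNA | Also added: Labelled 47-mer dsDNA for strand exchange | Dosing: Single dose, 10 µM final compound | Schedule: 30-min compound preincubation and 15-min exchange, both room temperature | Technique: Fluorescence dequenching at 485/520 nm | Measure: Percent inhibition relative to plate controls and blanks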
HSF-1 act = increases HSF-1 driven luciferase reporter signal. NIH3T3-HGL HSF-1 luciferase reporter, MG132, 8 h; 100% = twice DMSO control signal. activation, % at 9 µM. 1.7% of 300,000 active. AID 504408;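 active means mean replicate activation of at least 50% with a set share of replicates each reaching 50%; inconclusive means only one of those two conditions met; inactive means mean below 50% and too few replicates reaching it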;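 further: 0% = median of the neutral control wells and 100% = twice that signal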
Hsp70 activator = Hsp70 transcriptional activation, primary screen; HeLa Hsp70 promoter luciferase reporter, luminescence; scaled: vehicle 0, proteasome-inhibitor control 100%; activation, % at 10 µM; 0.04% of 200,000 active; AID 1203;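 active means activation above the mean across all tested compounds plus 3 SD, cutoff set per campaign, cut at about 5.5% in these data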;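 further: 100% = MG132 at 30 µM as the positive control and 0% = DMSO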
HSF1 inhib = HSF1 inhibition | NIH3T3-HGL HSE-luciferase, MG132-induced, luminescence 8 h; hits give low values | activity change, negative = inhibition, % at 7.5 µM (by protocol) | 0.77% of 300,000 active;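 active means more than half of replicate wells show activity change below -50%, luminescence cut by over half; inconclusive means some wells, but at most half, below -50%; inactive means no replicate well below -50%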;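 further: luciferase reports HSF-1 transcriptional activity via heat shock element; 0% = median of DMSO wells and -100% = zero luminescence signal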
Mdm2 ligase inh = inhibitors of human Mdm2 E3 ubiquitin ligase. Q00987. cell-based MDM2 ubiquitination luciferase reporter, 2 h; 0 = plate control, 100 = twice control, blank-subtracted. signal enhancement, % at 5 µM. 0.11% of 210,000 active. AID 1230;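 active means signal enhancement of 30% or more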;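 further: luminescence tracks abundance of the self-degrading MDM2-luciferase fusion protein; higher signal means inhibition of MDM2 E3 ligase activity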
Target sequence (Q00987 whole entry, looked up, the tested form may be a part): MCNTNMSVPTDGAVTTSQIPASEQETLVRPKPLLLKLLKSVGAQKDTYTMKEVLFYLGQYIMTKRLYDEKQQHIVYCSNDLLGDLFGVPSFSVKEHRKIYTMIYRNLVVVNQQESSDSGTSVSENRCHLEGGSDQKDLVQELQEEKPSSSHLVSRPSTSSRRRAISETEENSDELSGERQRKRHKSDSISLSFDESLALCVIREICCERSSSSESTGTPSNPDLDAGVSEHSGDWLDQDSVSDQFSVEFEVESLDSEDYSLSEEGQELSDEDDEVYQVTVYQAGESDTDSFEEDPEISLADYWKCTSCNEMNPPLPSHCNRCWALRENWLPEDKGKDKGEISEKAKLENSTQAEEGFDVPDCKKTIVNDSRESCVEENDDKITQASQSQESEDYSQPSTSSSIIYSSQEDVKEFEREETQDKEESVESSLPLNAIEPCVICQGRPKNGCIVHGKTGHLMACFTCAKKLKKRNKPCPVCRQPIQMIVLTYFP
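test system = mammalian cells stably expressing self-ubiquitinating, self-degrading MDM2 E3–luciferase fusion | quantity = 2000 cells/well | incubation = cell settling 4 h, compound treatment 2 h, both 37 °C | signal = luminescence with SteadyLite reagent, 15 min at room temperature | evaluation = % enhancement relative to plate controls after blank subtraction | benchmarks = plate controls and plate blanks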
* marks the source's active call; other numbers are inactive results; i = inactive; u = inconclusive; x = no result given. Sampled rows, rich in hits. Any-hit rate of the full collection: about 2.6%.

SMILES | HSV replic up | Rad51 HR inh | HSF-1 act | Hsp70 activator | HSF1 inhib | Mdm2 ligase inh
CCN(CCn1cccn1)C(=O)c1cc(COc2cc(C)ccc2C)on1 | x | x | 59* | x | 20 | x
CCC(C)[C@H](N)c1nnc(SCC(=O)Nc2cccc(Cl)c2)o1 (some centres not stated) | i | 5 | 108* | 0 | 72 | -30
Cc1nn(CCc2nn[nH]n2)c2nc(-c3ccc(C4CCCCC4)cc3)cc(C(F)(F)F)c12 | i | 4 | 18 | 0 | 5 | -1
COc1ccc(C(=O)/C=C/Nc2ccc([N+](=O)[O-])cc2C)c(OC)c1 | i | -1 | -2 | 0 | 6 | -13
CC1/C(=N/O)CC(c2ccco2)NC1c1ccco1 (configuration not stated) | i | x | 31 | 0 | 4 | 0
COc1ccc(C(=O)CC2(C(=O)O)CCCCC2)cc1 | x | x | 1 | x | 1 | x
CCc1cc(SC#N)cc(C)c1N | i | 19 | -8 | 0 | -13 | 8
COc1ccc(CN2C(=O)c3cccnc3C2=O)cc1S(=O)(=O)N(C)c1ccc(C)cc1 | x | x | -3 | x | -5 | x
C/C(=N/O)c1ccc(Oc2cnccn2)cc1 | i | 4 | 11 | 0 | -7 | -5
Cc1nnnn1/C(=C\c1ccccc1)C(=O)OCC(=O)Nc1ccc(Cl)cc1F | x | x | 334* | x | 341 | x
CCOC(=O)c1c(C)[nH]c(C(=O)CSc2ccccc2)c1C | i | 2 | 59* | 0 | 27 | -54
O=C(COc1ccc(F)cc1)c1ccc2c(c1)CCCC2 | i | -4 | 78* | 0 | 47 | x
CC(=O)Nc1cc2c3c(c1)CC(=O)N3CCC2 | x | x | 6 | x | -7 | x
COc1ccc(-c2cc(C(=O)Nc3ccc(S(=O)(=O)Nc4ncccn4)cc3)c3ccccc3n2)cc1 | i | 1 | 21 | x | 11 | 4
CCc1ccccc1NC(=O)c1ccc(NS(C)(=O)=O)cc1 | i | -6 | -64 | 0 | -56* | -5
CC(C)c1onc(C(=O)N2CCN(C(c3ccccc3)c3ccccc3)CC2)c1[N+](=O)[O-] | x | x | -62 | 0 | -57* | x
COc1ccc(C(C(=O)NC2CCCCC2)N(C(=O)CCl)c2ccc(OC)cc2)cc1 (configuration not stated) | i | -3 | -35 | 0 | -39 | -21
CCN(CC)c1ccc(NC(=O)COC(=O)/C=C/c2nc3ccccc3s2)cc1 | i | 5 | -8 | 0 | 2 | -1
O=C(Nc1cc(-c2nc3ncccc3o2)ccc1Cl)c1cccs1 | x | x | -7 | x | 0 | x
Nc1nnc(COc2ccc(Br)cc2Br)s1 | i | 0 | 92* | 0 | 46 | -7
CCCc1cc(=O)oc2cc(C)cc(OCC(=O)NCCCn3ccnc3)c12 | x | x | -81 | x | -76* | x
O=C1CCC[C@@H]2[C@H]3CCC[N+]4([O-])CCC[C@@H](CN12)[C@@H]34 (some centres not stated) | x | x | 11 | x | -1 | x
CC(=O)Nc1ccc(NC(=O)CSc2nnc(NC(=O)c3cccc(F)c3)s2)cc1 | x | x | 6 | x | 20 | x
O=C(NCCCN1CCC(Cc2ccccc2)CC1)C1CC(=O)N(C2CCCC2)C1 (configuration not stated) | i | -7 | -71 | 0 | -62* | -19
COc1ccc(NS(=O)(=O)c2ccc(-c3ccccn3)s2)cc1 | x | x | -90 | x | -87* | x
SMILES | HSV replic up | Rad51 HR inh | HSF-1 act | Hsp70 activator | HSF1 inhib | Mdm2 ligase inh
Cc1c(C(=O)C(=O)NCCC2=CCCCC2)c2ccccc2n1C | i | -3 | 16 | 0 | 13 | -19
O=C(O)c1ccc(N/C(=N\S(=O)(=O)c2ccc(Cl)cc2)c2ccccc2)cc1 | i | x | -2 | x | -4 | -5
C=CCOc1cccc(C(=O)/C=C2/C(=O)Nc3ccccc32)c1 | x | x | 236* | x | 158 | x
Nc1ccccc1N=Cc1ccc(-c2cccc(Cl)c2)o1 | i | 6 | 55* | 0 | 26 | -7
Cc1cccnc1Nc1nc(-c2ccccn2)cs1 | i | -6 | 350* | 0 | 218 | -31
O=c1[nH]c(-c2ccccc2)ncc1Oc1ccccc1 | x | x | -33 | x | -8 | x
COc1ccc2cc(CN(Cc3ccco3)C(=S)NCC3CCCO3)c(=O)[nH]c2c1 (configuration not stated) | i | -5 | 55* | 0 | 25 | 23
COc1ccccc1OCCSc1nc(N)cc(N)n1 | i | 13 | 21 | 0 | 10 | x
Cc1ccc(C(=O)/C=C/c2ccc(-c3ccccc3[N+](=O)[O-])o2)cc1 | i | -15 | -1 | 0 | 2 | -3
O=C(Nc1nncs1)c1cc(S(=O)(=O)N2CCCCC2)ccc1Cl | x | x | -4 | x | -7 | x
CCn1c(COc2ccccc2)nnc1SCc1ccc(C#N)cc1 | i | x | 56* | 0 | 38 | -5
Cc1ccc(C(=O)Nc2ccc3c(c2)C(=O)NC3=O)cc1 | x | x | -66 | x | -57* | x
O=C(Nc1cccc(-c2ccc(F)cc2)c1)C1CCCN(C(=O)c2cscn2)C1 (configuration not stated) | x | x | -77 | x | -71* | x
CSc1cccc(NC(=O)/C=C/c2ccc(Cl)cc2)c1 | i | 2 | 31 | 0 | 19 | -8
CCC1Sc2ccc(S(=O)(=O)Nc3ccc(OC)cc3)cc2NC1=O (configuration not stated) | x | x | -66 | x | -56* | x
Cc1nc2c3cc(Cl)ccc3n(CCN3CCCCC3)c2s1 | i | 18 | 60* | 0 | 17 | -9
CCn1c(SCCOc2ccc(Cl)cc2)nnc1-c1cccs1 | i | -8 | 61* | 0 | 19 | -6
Cc1nc(NC(=O)/C=C/c2ccc(Cl)cc2Cl)sc1C(=O)N(C)C | i | x | -81 | 0 | -76* | x
Cn1cccc1/C=N/NC(=O)C12CC3CC(CC(C3)C1)C2 | i | 5 | 27 | 0 | 8 | -12
Cc1c(CCC(=O)O)c(=O)oc2cc(OCc3ccccc3Br)ccc12 | x | x | -4 | x | -8 | x
CCc1cc(C(=O)NNC(=S)Nc2cccc(C)c2)cs1 | i | -1 | 37 | 1 | 14 | -10
Nc1ccc(S(=O)(=O)N2CCC(Cc3ccccc3)CC2)cc1 | x | x | -64 | x | -55* | x
COc1ccc(/C=C(\C#N)C(=O)Nc2cccc(C)n2)cc1 | x | x | 71* | x | 52 | x
CC(C)c1c(C(=O)N/N=C2\CCc3ccccc32)nnn1-c1nonc1N | x | x | -3 | x | -6 | x
CC(NS(=O)(=O)c1ccc(Br)cc1)C(c1cccs1)N1CCOCC1 (configuration not stated) | i | -4 | -16 | 0 | -3 | x
COc1ccc(C(=O)N/C(N)=N/c2nc3ccccc3o2)cc1 | i | 0 | 32 | 0 | 21 | -28
Cc1ccc(-n2nc3c(c2NC(=O)c2ccc4c(c2)OCO4)CS(=O)C3)c(C)c1 (configuration not stated) | x | x | -8 | x | -1 | x
COc1ccccc1NC(=S)N(Cc1ccco1)Cc1cc2cc(C)ccc2[nH]c1=O | i | x | 99* | 0 | 58 | -17
COc1ccc(N2C(=S)N(C(=O)c3ccccc3)C(=Nc3ccccc3)C2=Nc2ccccc2)cc1 | i | -2 | 34 | 0 | 24 | x
